Structures can show the parent of a compound that is named as a salt.
Assays:
Assay type in all cases: functional, cell-based
A549 = assay: Cytotoxicity against human A549 cells after 24 hrs by MTT assay; settings: A549, 24 h
How it was run: (§1)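 Cells seeded 24 h before treatment, then exposed continuously to a range of compound concentrations (dissolved in DMSO) for 24 h. MTT (5 mg/mL in PBS) added, 4 h at 37 °C, 5% CO2; absorbance read at 570 nm. IC50 (50% growth inhibition) derived from plotted data, untreated cells as 100%; at least three experiments. Taxol and adriamycin as positive controls.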

[1] = Cytotoxicity against human PC3 cells after 24 hrs by MTT assay; settings: PC-3, 24 h; how it was run: as §1
DU-145 = assay: Cytotoxicity against human DU145 cells after 24 hrs by MTT assay; settings: DU-145, 24 h; how it was run: as §1
[2] = Cytotoxicity against human NCI-H1688 cells after 24 hrs by MTT assay; settings: NCI-H1688, 24 h; how it was run: as §1

C=C[C@@]1(C)CC[C@@]2(C)[C@@H](CC[C@]34COC(=O)C3=C[C@@H](O)C[C@@H]42)C1
IC50 (A549): > 10 µM | IC50 [1]: 6.2 µM | IC50 (DU-145): > 10 µM | IC50 [2]: > 10 µM

COc1cccc2c1C(=O)c1c(O)c3c(c(O)c1C2=O)C[C@@](O)(C(=O)CO)C[C@@H]3O[C@H]1C[C@H](N)[C@H](O)[C@H](C)O1 [DOXORUBICIN HYDROCHLORIDE]
IC50 (A549): 23.7 µM | IC50 [1]: 11.7 µM | IC50 (DU-145): 21.4 µM | IC50 [2]: 4.22 µM

CC(=O)O[C@H]1C(=O)[C@@]2(C)[C@H]([C@H](OC(=O)c3ccccc3)[C@]3(O)C[C@H](OC(=O)[C@H](O)[C@@H](NC(=O)c4ccccc4)c4ccccc4)C(C)=C1C3(C)C)[C@]1(OC(C)=O)CO[C@@H]1C[C@@H]2O [PACLITAXEL]
IC50 [1]: 0.94 µM | IC50 (DU-145): 1.79 µM | IC50 [2]: 0.85 µM

— ChEMBL document CHEMBL3352693, “Notolutesins A-J, dolabrane-type diterpenoids from the Chinese liverwort Notoscyphus lutescens” (J Nat Prod, 2014)
